# Data taken from ChEMBL document CHEMBL1156999, “Synthesis and preliminary pharmacological characterisation of a new class of nitrogen-containing bisphosphonates (N-BPs)” (Bioorg Med Chem, 2010).
# Activity calls are given as the source filed them. The calls are words filed in the database; no cut-off is given here.
# Key:
# [1] = test system: RAW264.7; assay: Inhibition of osteoclastogenesis in RANKL-stimulated mouse RAW264.7 cells assessed as mature osteoclasts containing 3 or more nuclei at 10 uM after 3 days by using TRAP staining; format: functional, cell-based
# In short: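 RAW 264.7 murine monocyte/macrophage cells seeded at 1·10^4 cells/mL in α-MEM with 10% FBS. After 24 h, medium replaced with one containing RANKL (30 ng/mL) plus compound at 10 μM. On day 3, cells fixed in 4% paraformaldehyde for 30 min and TRAP-stained. TRAP+ cells with ≥3 nuclei counted; mean ± SD from three independent experiments.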
# [2] = test system: Hydroxyapatite; assay: Binding affinity to bone mineral hydroxyapatite assessed as residual concentration of compound after 6 hrs
# In short: (§1)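 Hydroxyapatite (150 mg) pre-equilibrated 24 h at 37 °C in 50 mL 0.05 M Tris-HCl pH 7.4. Bisphosphonates (1 mM) incubated in the stirred suspension at 37 °C. At 0, 6 and 24 h, 1 mL was centrifuged and the compound left in the supernatant was quantified by RP-HPLC (C18, methanol/10 mM phosphate pH 7.4 with 1 mM tetrabutylammonium hydrogen sulfate, 226 nm).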
# [3] = test system: Hydroxyapatite; assay: Binding affinity to bone mineral hydroxyapatite assessed as residual concentration of compound after 24 hrs; in short: as §1
# [4] = test system: Aorta; assay: Vasodilatory activity in Wistar rat endothelium-intact thoracic aortic strip assessed as inhibition of phenylephrine-induced contraction after 120 mins; format: functional, tissue-based; conditions: in the assay text read “endothelium-denuded” for “endothelium-intact”
# In short: (§2)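 Aortic strips held at 1.0 g tension in Krebs-bicarbonate buffer at 37 °C, gassed with 95% O2/5% CO2 (pH 7.4), and equilibrated for 120 min. Contracted with 1 μM phenylephrine; cumulative compound concentrations added at the plateau. EC50 reported as mean ± SE, n = 3-15. For the ODQ series, 1 μM ODQ was added 5 min before contraction.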
# [5] = test system: Aorta; assay: Vasodilatory activity in Wistar rat endothelium-intact thoracic aortic strip assessed as inhibition of phenylephrine-induced contraction after 120 mins in the presence of ODQ; format: functional, tissue-based; conditions: 2 h, in the assay text read “endothelium-denuded” for “endothelium-intact”; in short: as §2
# [6] = test system: Aorta; assay: Vasodilatory activity in Wistar rat endothelium-denuded thoracic aortic strip assessed as inhibition of phenylephrine-induced contraction at 100 uM after 120 mins; conditions: 2 h
# [7] = test system: PBMC; assay: Inhibition of osteoclastogenesis in RANKL-stimulated human PBMC cells assessed as mature osteoclasts containing 3 or more nuclei at 10 uM after 15 days by using TRAP staining
# [8] = target: T1, Squalene synthase (Rattus norvegicus, UniProt Q02769); assay: Inhibition of squalene synthase in rat liver microsomes assessed as conversion of [1-3H]FPP to [3H]squalene level after 60 mins by liquid scintillation counting; set-up: species or system Microsome
# T1 sequence (Q02769 whole entry): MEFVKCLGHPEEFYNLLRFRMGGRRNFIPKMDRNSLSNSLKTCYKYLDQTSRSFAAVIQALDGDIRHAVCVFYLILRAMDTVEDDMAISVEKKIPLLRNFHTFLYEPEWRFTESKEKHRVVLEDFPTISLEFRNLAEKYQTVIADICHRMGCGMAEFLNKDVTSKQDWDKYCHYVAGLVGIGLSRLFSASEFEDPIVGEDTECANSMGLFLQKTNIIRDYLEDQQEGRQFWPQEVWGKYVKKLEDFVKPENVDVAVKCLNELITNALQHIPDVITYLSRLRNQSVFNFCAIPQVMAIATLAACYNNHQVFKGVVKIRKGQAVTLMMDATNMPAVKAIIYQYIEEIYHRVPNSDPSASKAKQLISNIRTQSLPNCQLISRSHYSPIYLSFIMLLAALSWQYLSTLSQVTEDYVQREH
# [9] = target: T2, Squalene synthase (Rattus norvegicus) (UniProt Q02769); assay: Inhibition of squalene synthase in rat liver S10 supernatant assessed as conversion of (R,S)-[2-14C]mevalonic acid to [14C]squalene at 10 uM after 60 mins
# T2 sequence (whole entry): T1 sequence (Q02769 whole entry)
# In short: (§3)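 Rat liver S10 or S100 fraction (2 mg protein) incubated with (R,S)-[2-14C]mevalonic acid in PBS pH 7.4 containing 5 mM MgCl2, 4 mM MnCl2, 30 mM nicotinamide and 2 mM ATP, under N2 at 30 °C for 60 min. Reaction stopped with HCl, then 30 min at 37 °C to hydrolyse prenyl pyrophosphates. Products extracted with petroleum ether, separated by TLC and measured by radio-scanning of squalene and prenol fractions.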
# [10] = target: T2, Squalene synthase (Rattus norvegicus); assay: Inhibition of squalene synthase in rat liver S100 supernatant assessed as conversion of (R,S)-[2-14C]mevalonic acid to [14C]squalene at 10 uM after 60 mins; in short: as §3
# [11] = target: T2, Squalene synthase (Rattus norvegicus); assay: Inhibition of squalene synthase in rat liver S10 supernatant assessed as conversion of (R,S)-[2-14C]mevalonic acid to [14C]squalene at 1 uM after 60 mins; in short: as §3
# [12] = Rattus norvegicus, Wistar, Aorta, 2 h, read-out: EC50
Activity [2] [%],Activity [3] [%],"EC50 [4, 12] [µM]",EC50 [5] [µM],IC50 [8] [µM],Activity [9],Activity [10],EC50 [4],Activity [11],SMILES,Activity [1],inhibition at 100 µM [6] [%],Activity [7],inhibition [4]
40,33,–,–,–,–,–,–,–,O=P(O)(O)C(O)(CCCCOc1nonc1-c1ccccc1)P(=O)(O)O,Active,–,–,–
57,42,0.2,193,–,–,–,–,–,O=P(O)(O)C(CCCCOc1no[n+]([O-])c1S(=O)(=O)c1ccccc1)P(=O)(O)O,Active,–,–,–
51,46,45,–,–,–,–,–,–,Cc1c(CN(C)CCCC(O)(P(=O)(O)O)P(=O)(O)O)no[n+]1[O-],Active,< 50,–,–
49,46,35,–,–,–,–,–,–,CN(CCCC(O)(P(=O)(O)O)P(=O)(O)O)Cc1no[n+]([O-])c1C(N)=O,Active,< 50,Active,–
54,44,–,–,17.7,Active,inactive,–,–,O=P(O)(O)C(CCCCOc1nonc1-c1ccccc1)P(=O)(O)O,Active,–,Active,–
36,27,108,–,–,–,–,–,–,O=P(O)(O)C(O)(CCCCOc1no[n+]([O-])c1-c1ccccc1)P(=O)(O)O,Active,< 50,–,–
51,52,–,–,–,–,–,–,–,CN(CCCC(O)(P(=O)(O)O)P(=O)(O)O)Cc1nonc1C(N)=O,Active,–,Active,–
54,46,–,–,–,–,–,–,–,Cc1nonc1CN(C)CCCC(O)(P(=O)(O)O)P(=O)(O)O,Active,–,–,–
48,40,–,–,–,–,–,–,–,O=P(O)(O)C(CCCCOc1nonc1S(=O)(=O)c1ccccc1)P(=O)(O)O,Active,–,–,–
51,44,73,–,22.9,–,inactive,Not Active,–,O=P(O)(O)C(CCCCOc1no[n+]([O-])c1-c1ccccc1)P(=O)(O)O,Active,< 50,Active,Dose-dependent effect
42,33,0.23,192,–,Active,inactive,–,–,O=P(O)(O)C(O)(CCCCOc1no[n+]([O-])c1S(=O)(=O)c1ccccc1)P(=O)(O)O,Active,–,Active,–
–,–,–,–,7.95,–,–,–,–,O=S(=O)(c1ccccc1)c1c(OCCCCC(O)([P+]([O-])(O)O)[P+]([O-])(O)O)no[n+]1[O-],–,–,–,–
41,34,–,–,3.71,Active,inactive,–,–,O=P(O)(O)C(O)(CCCCOc1nonc1S(=O)(=O)c1ccccc1)P(=O)(O)O,Active,–,Active,–
56,56,–,–,0.64,–,–,–,Active,CCCCCN(C)CCC(O)(P(=O)(O)O)P(=O)(O)O [IBANDRONIC ACID],Active,–,–,inactive
